From ChEMBL document CHEMBL1944635, “Synthesis and evaluation of debromohymenialdisine-derived Chk2 inhibitors” (Bioorg Med Chem, 2012)

Tests used:
[1] = target: T1, Serine/threonine-protein kinase Chk1 (Homo sapiens, UniProt O14757); experiment: Inhibition of human CHK1 using STK1 as substrate after 10 mins by HTRF assay
T1 sequence (O14757 whole entry): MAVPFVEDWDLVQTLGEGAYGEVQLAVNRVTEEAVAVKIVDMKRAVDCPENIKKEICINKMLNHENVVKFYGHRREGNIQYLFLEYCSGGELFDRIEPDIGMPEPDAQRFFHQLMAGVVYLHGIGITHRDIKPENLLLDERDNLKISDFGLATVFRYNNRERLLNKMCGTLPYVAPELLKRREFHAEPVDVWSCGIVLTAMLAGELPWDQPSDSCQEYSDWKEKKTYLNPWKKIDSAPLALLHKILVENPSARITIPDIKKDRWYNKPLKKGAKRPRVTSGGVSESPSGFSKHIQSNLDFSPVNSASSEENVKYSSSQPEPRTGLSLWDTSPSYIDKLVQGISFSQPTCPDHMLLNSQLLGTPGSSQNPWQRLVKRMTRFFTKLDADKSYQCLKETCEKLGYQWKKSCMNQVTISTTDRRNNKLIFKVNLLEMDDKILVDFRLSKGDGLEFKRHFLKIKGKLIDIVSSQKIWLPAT
Outline: (§1)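 Human Chk1 or Chk2 was incubated with test agent over a concentration range (final DMSO 0.2%) and STK1 substrate (50 nM for Chk1, 1 µM for Chk2) in 50 mM HEPES pH 7.0 with 5 mM MgCl2 and 1 mM DTT. The reaction was started with 100 µM ATP and ran 10 min at 30 °C. It was stopped with EDTA containing Sa-XL665 and Eu(K) antibody, then held 1 h at room temperature. TR-FRET 665/620 ratio was read, minus the negative control. IC50s are means of at least three independent experiments, each in duplicate.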

Homo sapiens = species on record: Homo sapiens; experiment: Selectivity ratio of IC50 for human CHK1 to IC50 for human CHK2
[2] = target: Serine/threonine-protein kinase Chk2 (Homo sapiens, UniProt O96017); experiment: Inhibition of human Chk2 using STK1 as substrate after 10 mins by HTRF assay; outline: as §1
Chain of Serine/threonine-protein kinase Chk2 (O96017 whole entry): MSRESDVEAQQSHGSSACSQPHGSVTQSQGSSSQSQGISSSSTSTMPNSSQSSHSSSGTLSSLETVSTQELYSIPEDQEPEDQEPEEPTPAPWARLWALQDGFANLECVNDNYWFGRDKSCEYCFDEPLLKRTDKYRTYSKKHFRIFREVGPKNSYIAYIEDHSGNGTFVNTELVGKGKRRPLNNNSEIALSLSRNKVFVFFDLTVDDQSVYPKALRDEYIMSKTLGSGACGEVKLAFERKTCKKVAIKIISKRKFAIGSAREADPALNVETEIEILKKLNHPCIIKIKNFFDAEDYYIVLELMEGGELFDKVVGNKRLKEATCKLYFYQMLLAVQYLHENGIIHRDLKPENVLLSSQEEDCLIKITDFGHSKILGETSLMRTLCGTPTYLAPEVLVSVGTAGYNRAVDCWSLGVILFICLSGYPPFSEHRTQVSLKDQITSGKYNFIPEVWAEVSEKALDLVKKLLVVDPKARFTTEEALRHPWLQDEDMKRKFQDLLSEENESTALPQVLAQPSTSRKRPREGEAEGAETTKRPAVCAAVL

SMILES | IC50 [1] [nM] | Ratio IC50 (Homo sapiens) | IC50 [2] [nM]
CNC1=NC(=O)/C(=C2\CCNC(=O)c3[nH]c(-c4ccccc4)cc32)N1 | 6560 | 38 | 171
Nc1nc(C2=C3C(=Nc4ccccc43)C(=O)NCC2)c(O)[nH]1 | 234 | 29 | 
CCOC(=O)CCNC1=NC(=O)/C(=C2\CCNC(=O)c3[nH]c(-c4ccccc4)cc32)N1 | > 10000 | > 36 | 277
O=C1N=C(NC2CCCCC2)N/C1=C1/CCNC(=O)c2[nH]c(-c3ccccc3)cc21 | > 10000 | > 7 | 1530
CCCNC1=NC(=O)/C(=C2\CCNC(=O)c3[nH]c(-c4ccccc4)cc32)N1 | > 10000 | > 64 | 156
O=C1N=C(NCc2ccccc2)N/C1=C1/CCNC(=O)c2[nH]c(-c3ccccc3)cc21 | 905 | 32 | 28
COc1ccc(-c2cc3c([nH]2)C(=O)NCC/C3=C2/NC(N)=NC2=O)cc1 | 867 | 62 | 14
NC1=NC(=O)/C(=C2\CCNC(=O)c3[nH]c(-c4ccccc4)cc32)N1 | 1310 | 66 | 20
COc1ccc(CNC2=NC(=O)/C(=C3\CCNC(=O)c4[nH]c(-c5ccccc5)cc43)N2)cc1 | > 10000 | > 17 | 588
COc1ccc(-c2cc3c([nH]2)C(=O)NCC/C3=C2/NC(N)=NC2=O)cc1OC | 1550 | 111 | 14
NC1=N/C(=C2/CCNC(=O)c3[nH]ccc32)C(=O)N1 |  | 4 | 
